Converted amounts (≈) assume the structure as drawn.
Columns and labels:
Format in all cases: functional
Staphylococcus aureus [1] = test: Antibacterial activity against methicillin-sensitive Staphylococcus aureus 14-4 after 18 to 24 hrs by two-fold serial dilution method
Summary of the method: (§1)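 Twofold serial dilution in agar media against Gram-positive and Gram-negative strains. Plates incubated at 35 °C for 18–24 h. MIC read as the lowest compound concentration giving complete inhibition of bacterial growth.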

[2] = system: Staphylococcus epidermidis; test: Antibacterial activity against methicillin-resistant Staphylococcus epidermidis 14-21 after 18 to 24 hrs by two-fold serial dilution method
Summary of the method: (§2)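 Agar media, standard twofold serial dilution. MIC is the lowest concentration giving complete inhibition of bacterial growth after incubation at 35 °C for 18–24 h. Ciprofloxacin and levofloxacin were run as comparators.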

Enterococcus faecalis [3] = test: Potency index, ratio of levofloxacin MIC to compound MIC for Enterococcus faecalis 14-2
Staphylococcus aureus [4] = test: Antibacterial activity against Staphylococcus aureus CMCC 26003 after 18 to 24 hrs by two-fold serial dilution method; summary of the method: as §1
Staphylococcus aureus [5] = test: Potency index, ratio of ciprofloxacin MIC to compound MIC for methicillin-resistant Staphylococcus aureus 14-4
Enterococcus faecium [6] = test: Potency index, ratio of ciprofloxacin MIC to compound MIC for Enterococcus faecium 14-5
Klebsiella pneumoniae [7] = test: Antibacterial activity against Klebsiella pneumoniae 14-4 after 18 to 24 hrs by two-fold serial dilution method; summary of the method: as §1
Pseudomonas aeruginosa [8] = test: Antibacterial activity against Pseudomonas aeruginosa 14-14 after 18 to 24 hrs by two-fold serial dilution method; summary of the method: as §1
Enterococcus faecalis [9] = test: Potency index, ratio of ciprofloxacin MIC to compound MIC for Enterococcus faecalis 14-2
Staphylococcus aureus [10] = test: Potency index, ratio of levofloxacin MIC to compound MIC for methicillin-resistant Staphylococcus aureus 14-5
Pseudomonas aeruginosa [11] = test: Antibacterial activity against Pseudomonas aeruginosa ATCC 27853 after 18 to 24 hrs by two-fold serial dilution method; summary of the method: as §1
Enterococcus faecalis [12] = test: Antibacterial activity against Enterococcus faecalis 14-1 after 18 to 24 hrs by two-fold serial dilution method; summary of the method: as §1
Klebsiella pneumoniae [13] = test: Antibacterial activity against Klebsiella pneumoniae 14-3 after 18 to 24 hrs by two-fold serial dilution method; summary of the method: as §1
Streptococcus pneumoniae = test: Antibacterial activity against methicillin-resistant Streptococcus pneumoniae ATCC 19615 after 18 to 24 hrs by two-fold serial dilution method; summary of the method: as §2
Staphylococcus aureus [14] = test: Potency index, ratio of levofloxacin MIC to compound MIC for methicillin-resistant Staphylococcus aureus 14-4
Staphylococcus aureus [15] = test: Antibacterial activity against methicillin-sensitive Staphylococcus aureus 14-1 after 18 to 24 hrs by two-fold serial dilution method; summary of the method: as §1
[16] = system: Mycobacterium tuberculosis; test: Antimycobacterial activity against Mycobacterium tuberculosis H37Rv ATCC 27294 incubated for 7 days by microplate Alamar Blue assay; settings: H37Rv ATCC 27294, 168 h
Summary of the method: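 Fluorescence read-out. MIC is the lowest concentration that reduces fluorescence by at least 90% relative to the mean of replicate bacterium-only controls. Isoniazid and rifampicin were included as reference drugs.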

Enterococcus faecium [17] = test: Potency index, ratio of ciprofloxacin MIC to compound MIC for Enterococcus faecium 14-6
Enterococcus faecium [18] = test: Potency index, ratio of ciprofloxacin MIC to compound MIC for Enterococcus faecium 14-2
[19] = system: Staphylococcus epidermidis; test: Potency index, ratio of ciprofloxacin MIC to compound MIC for methicillin-resistant Staphylococcus epidermidis 14-37
Klebsiella pneumoniae [20] = test: Antibacterial activity against extended-spectrum beta-lactamase producing Klebsiella pneumoniae 14-17 after 18 to 24 hrs by two-fold serial dilution method; summary of the method: as §1
Staphylococcus aureus [21] = test: Potency index, ratio of ciprofloxacin MIC to compound MIC for methicillin-resistant Staphylococcus aureus 14-5
[22] = system: Staphylococcus epidermidis; test: Potency index, ratio of ciprofloxacin MIC to compound MIC for methicillin-resistant Staphylococcus epidermidis 14-21
Enterococcus faecalis [23] = test: Potency index, ratio of ciprofloxacin MIC to compound MIC for Enterococcus faecalis 14-1
Staphylococcus aureus [24] = test: Antibacterial activity against methicillin-sensitive Staphylococcus aureus 14-3 after 18 to 24 hrs by two-fold serial dilution method; summary of the method: as §1
Enterococcus faecium [25] = test: Potency index, ratio of levofloxacin MIC to compound MIC for Enterococcus faecium 14-5
Enterococcus faecium [26] = test: Potency index, ratio of levofloxacin MIC to compound MIC for Enterococcus faecium 14-2
Klebsiella pneumoniae [27] = test: Antibacterial activity against extended-spectrum beta-lactamase producing Klebsiella pneumoniae 14-18 after 18 to 24 hrs by two-fold serial dilution method; summary of the method: as §1
[28] = system: Staphylococcus epidermidis; test: Antibacterial activity against methicillin-resistant Staphylococcus epidermidis 14-22 after 18 to 24 hrs by two-fold serial dilution method; summary of the method: as §2
Enterococcus faecium [29] = test: Antibacterial activity against Enterococcus faecium 14-5 after 18 to 24 hrs by two-fold serial dilution method; summary of the method: as §1
[30] = system: Staphylococcus epidermidis; test: Potency index, ratio of ciprofloxacin MIC to compound MIC for methicillin-resistant Staphylococcus epidermidis 14-22
Staphylococcus aureus [31] = test: Antibacterial activity against methicillin-resistant Staphylococcus aureus 14-5 after 18 to 24 hrs by two-fold serial dilution method; summary of the method: as §2
Enterococcus faecium [32] = test: Antibacterial activity against Enterococcus faecium 14-2 after 18 to 24 hrs by two-fold serial dilution method; summary of the method: as §1
Enterococcus faecalis [33] = test: Antibacterial activity against Enterococcus faecalis 14-2 after 18 to 24 hrs by two-fold serial dilution method; summary of the method: as §1
[34] = system: Staphylococcus epidermidis; test: Potency index, ratio of levofloxacin MIC to compound MIC for methicillin-resistant Staphylococcus epidermidis 14-37
Escherichia coli [35] = test: Antibacterial activity against Escherichia coli ATCC 25922 after 18 to 24 hrs by two-fold serial dilution method; summary of the method: as §1
Enterococcus faecium [36] = test: Potency index, ratio of levofloxacin MIC to compound MIC for Enterococcus faecium 14-6
[37] = system: Staphylococcus epidermidis; test: Potency index, ratio of levofloxacin MIC to compound MIC for methicillin-resistant Staphylococcus epidermidis 14-22
Pseudomonas aeruginosa [38] = test: Antibacterial activity against Pseudomonas aeruginosa 14-9 after 18 to 24 hrs by two-fold serial dilution method; summary of the method: as §1
[39] = system: Staphylococcus epidermidis; test: Antibacterial activity against methicillin-resistant Staphylococcus epidermidis 14-37 after 18 to 24 hrs by two-fold serial dilution method; summary of the method: as §2
Klebsiella pneumoniae [40] = test: Antibacterial activity against extended-spectrum beta-lactamase producing Klebsiella pneumoniae 14-19 after 18 to 24 hrs by two-fold serial dilution method; summary of the method: as §1
Klebsiella pneumoniae [41] = test: Antibacterial activity against Klebsiella pneumoniae 14-2 after 18 to 24 hrs by two-fold serial dilution method; summary of the method: as §1
[42] = system: Staphylococcus epidermidis; test: Potency index, ratio of levofloxacin MIC to compound MIC for methicillin-resistant Staphylococcus epidermidis 14-39
Pseudomonas aeruginosa [43] = test: Antibacterial activity against Pseudomonas aeruginosa 14-15 after 18 to 24 hrs by two-fold serial dilution method; summary of the method: as §1
[44] = system: Staphylococcus epidermidis; test: Potency index, ratio of levofloxacin MIC to compound MIC for methicillin-resistant Staphylococcus epidermidis 14-21
Staphylococcus aureus [45] = test: Antibacterial activity against methicillin-resistant Staphylococcus aureus 14-4 after 18 to 24 hrs by two-fold serial dilution method; summary of the method: as §2
Escherichia coli [46] = test: Antibacterial activity against Escherichia coli 14-1 after 18 to 24 hrs by two-fold serial dilution method; summary of the method: as §1
[47] = system: Staphylococcus epidermidis; test: Potency index, ratio of ciprofloxacin MIC to compound MIC for methicillin-resistant Staphylococcus epidermidis 14-39
Enterococcus faecalis [48] = test: Potency index, ratio of levofloxacin MIC to compound MIC for Enterococcus faecalis 14-1
Pseudomonas aeruginosa [49] = test: Antibacterial activity against Pseudomonas aeruginosa 14-16 after 18 to 24 hrs by two-fold serial dilution method; summary of the method: as §1
[50] = system: Staphylococcus epidermidis; test: Antibacterial activity against methicillin-sensitive Staphylococcus epidermidis 14-2 after 18 to 24 hrs by two-fold serial dilution method; summary of the method: as §1
Escherichia coli [51] = test: Antibacterial activity against extended-spectrum beta-lactamase producing Escherichia coli 14-1 after 18 to 24 hrs by two-fold serial dilution method; summary of the method: as §1
Klebsiella pneumoniae [52] = test: Antibacterial activity against Klebsiella pneumoniae 14-1 after 18 to 24 hrs by two-fold serial dilution method; summary of the method: as §1
Escherichia coli [53] = test: Antibacterial activity against extended-spectrum beta-lactamase producing Escherichia coli 14-2 after 18 to 24 hrs by two-fold serial dilution method; summary of the method: as §1
[54] = system: Staphylococcus epidermidis; test: Antibacterial activity against methicillin-resistant Staphylococcus epidermidis 14-39 after 18 to 24 hrs by two-fold serial dilution method; summary of the method: as §2
Escherichia coli [55] = test: Antibacterial activity against Escherichia coli 14-2 after 18 to 24 hrs by two-fold serial dilution method; summary of the method: as §1
Enterococcus faecium [56] = test: Antibacterial activity against Enterococcus faecium 14-6 after 18 to 24 hrs by two-fold serial dilution method; summary of the method: as §1

CO/N=C1/CN(c2c(F)cc3c(=O)c(C(=O)O)cn4c3c2OC[C@@H]4C)CC1(C)CNC1CC1 (some centres not stated)
MIC (Staphylococcus aureus [1]): 0.015 µg/mL (≈ 0.0327 µM)
MIC [2]: 4 µg/mL (≈ 8.72 µM)
Ratio (Enterococcus faecalis [3]): 2
MIC (Staphylococcus aureus [4]): < 0.008 µg/mL
Ratio (Staphylococcus aureus [5]): 2
Ratio (Enterococcus faecium [6]): 2
MIC (Klebsiella pneumoniae [7]): > 128 µg/mL
MIC (Pseudomonas aeruginosa [8]): 32 µg/mL (≈ 69.8 µM)
Ratio (Enterococcus faecalis [9]): 2
Ratio (Staphylococcus aureus [10]): 2
MIC (Pseudomonas aeruginosa [11]): 16 µg/mL (≈ 34.9 µM)
MIC (Enterococcus faecalis [12]): 8 µg/mL (≈ 17.4 µM)
MIC (Klebsiella pneumoniae [13]): 128 µg/mL (≈ 279 µM)
MIC (Streptococcus pneumoniae): 0.5 µg/mL (≈ 1.09 µM)
Ratio (Staphylococcus aureus [14]): 2
MIC (Staphylococcus aureus [15]): 2 µg/mL (≈ 4.36 µM)
MIC90 [16]: 0.64 µg/mL (≈ 1.4 µM)
Ratio (Enterococcus faecium [17]): 2
Ratio (Enterococcus faecium [18]): 2
Ratio [19]: 2
MIC (Klebsiella pneumoniae [20]): 16 µg/mL (≈ 34.9 µM)
Ratio (Staphylococcus aureus [21]): 2
Ratio [22]: 2
Ratio (Enterococcus faecalis [23]): 2
MIC (Staphylococcus aureus [24]): 0.015 µg/mL (≈ 0.0327 µM)
Ratio (Enterococcus faecium [25]): 2
Ratio (Enterococcus faecium [26]): 2
MIC (Klebsiella pneumoniae [27]): 16 µg/mL (≈ 34.9 µM)
MIC [28]: 2 µg/mL (≈ 4.36 µM)
MIC (Enterococcus faecium [29]): 4 µg/mL (≈ 8.72 µM)
Ratio [30]: 2
MIC (Staphylococcus aureus [31]): 4 µg/mL (≈ 8.72 µM)
MIC (Enterococcus faecium [32]): 4 µg/mL (≈ 8.72 µM)
MIC (Enterococcus faecalis [33]): 0.5 µg/mL (≈ 1.09 µM)
Ratio [34]: 2
MIC (Escherichia coli [35]): 2 µg/mL (≈ 4.36 µM)
Ratio (Enterococcus faecium [36]): 2
Ratio [37]: 2
MIC (Pseudomonas aeruginosa [38]): 8 µg/mL (≈ 17.4 µM)
MIC [39]: 2 µg/mL (≈ 4.36 µM)
MIC (Klebsiella pneumoniae [40]): 32 µg/mL (≈ 69.8 µM)
MIC (Klebsiella pneumoniae [41]): 16 µg/mL (≈ 34.9 µM)
Ratio [42]: 2
MIC (Pseudomonas aeruginosa [43]): 32 µg/mL (≈ 69.8 µM)
Ratio [44]: 2
MIC (Staphylococcus aureus [45]): 4 µg/mL (≈ 8.72 µM)
MIC (Escherichia coli [46]): 64 µg/mL (≈ 140 µM)
Ratio [47]: 2
Ratio (Enterococcus faecalis [48]): 2
MIC (Pseudomonas aeruginosa [49]): 32 µg/mL (≈ 69.8 µM)
MIC [50]: 8 µg/mL (≈ 17.4 µM)
MIC (Escherichia coli [51]): 4 µg/mL (≈ 8.72 µM)
MIC (Klebsiella pneumoniae [52]): 16 µg/mL (≈ 34.9 µM)
MIC (Escherichia coli [53]): > 128 µg/mL
MIC [54]: 2 µg/mL (≈ 4.36 µM)
MIC (Escherichia coli [55]): 64 µg/mL (≈ 140 µM)
MIC (Enterococcus faecium [56]): 8 µg/mL (≈ 17.4 µM)
